Screening results as filed in PubChem.
GSH bead fluor: GSH bead compound fluorescence profile; GSH beads flow cytometry, compound fluorescence 488/530 nm; active compounds read high; fluorescence (KMESF) at 10 µM; 0.25% of 190,000 active; AID 1776; in the data active = fluorescence above about 89;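 also: glutathione beads carrying GST-tagged Bcl family fusion proteins plus one bare bead set; values are compound well signal with DMSO vehicle wells as background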
Pemphigus Ab inh: human desmoglein-3 autoantibody binding inhibition; binding (percent of control), % at 10 µM; 0.48% of 310,000 active; DSG3-coupled beads, scFv-anti-DSG3-GFP binding, flow cytometry; active compounds read low;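 active = binding more than 3 SD below its plate's average and above zero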;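 also: hits lower antibody fragment binding to DSG3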
Avidin fluor: compound fluoresces at 488/530 nm on avidin beads | compound fluorescence 488/530 nm, flow cytometry; active compounds read high | 0.38% of 220,000 active | AID 1775 | fluorescence (KMESF) at 10 µM; in the data active = fluorescence above about 47
Arr AP2 block: inhibitors of human beta-arrestin and AP2 interaction | 0.31% of 340,000 active | FITC-arrestin peptide / GST-AP2 beads, flow cytometry; AP2 beta2 appendage carries R879A mutation | inhibition, % at 10 µM | AID 504490;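 active = inhibition above a set limit, near 3 SD of compounds lacking own fluorescence, cut at about 54% in these data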;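 also: plate controls were DMSO wells for no effect and 5 µM unlabelled arrestin peptide for full effect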
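test system = AP2 appendage R879A on GSH beads | buffer or medium = PBS plus Tween 20 (0.05%) and BSA (0.1%) | incubation = 12 min plus 1 h, RT | detection = bead flow cytometry, FITC channel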
An asterisk follows results filed as active; / = no result shown. Shown are actives, neighbours in structure and some others; about 1.1% of the full set was active somewhere.

SMILES	GSH bead fluor	Pemphigus Ab inh	Avidin fluor	Arr AP2 block
CCOC(=O)NC(=O)c1cn(-c2ccc(OC)cc2)c(=O)[nH]c1=O	/	99	/	10
Cn1cnnc1SCc1cccc(Br)c1	11	41*	8	0
Cc1cc(C)cc(N(CC(=O)NC2CCC(C)CC2)S(=O)(=O)c2c(C)noc2C)c1 (stereo not given)	13	91*	19	-7
COc1cc(NC(=O)c2ccc(COc3ccccc3Br)o2)cc(OC)c1OC	30	102	77*	7
Cc1cc(Nc2ncc(Cl)cc2Cl)n(-c2ccccc2)n1	12	102	14	-7
CCCCCc1cc(OC)cc2c1C(=O)OC(C)(C)O2	/	94	/	11
Cc1nn(-c2ccccc2)nc1-c1nnc(-c2ccc(C(F)(F)F)cc2)o1	/	76*	8	-4
COc1ccc(OC)c(NC(=O)CCN2CCN(C/C=C/c3ccccc3)CC2)c1	/	90	/	39
O=C(c1ccc(F)cc1)N1CCN(c2ncccn2)CC1	13	93	73*	22
Brc1cnc(OCc2ccccc2)nc1OCc1ccccc1	/	114	/	-5
CN1C(=O)N(C)C2(c3ccccc3)NC(=O)NC12c1ccccc1 (stereo not given)	39	106	7	4
c1ccn2cc(CSc3nnc4ccccn34)nc2c1	35	99	13	-6
O=S(=O)(O)c1cc(O)c2ccc(Nc3ccccc3)cc2c1	/	44*	/	3
Nc1ccc(C(=O)O)c(O)c1	13	119	12	6
COC(=O)c1sc2ccccc2c1C(=O)OC	17	105	61*	-1
Cc1ccnn1CCC(=O)N1CCCC(Nc2ccc(C(C)C)cc2)C1 (stereo not given)	/	99	/	/
CCN(CC)C(=S)SCC(=O)Nc1ncc2c(n1)CCCC2=O	/	/	7	-3
CCOC(=O)C1=C[C@]2(CC)CCCN3CCc4c(n1c1ccccc41)[C@@H]32	23	75*	7	20
NC(=O)c1ccsc1NC(=O)COC(=O)c1ccc(Cl)nc1	/	59*	/	25
Cc1cc(O)ccc1C1(c2ccc(O)cc2C)OC(=O)c2ccccc21	15	103	20	0
Cc1cccc(NC(=O)C2COc3ccccc3O2)c1 (stereo not given)	/	101	/	-19
O=C(c1cccc(Oc2ccccc2)c1)N1CCN(c2ccccn2)CC1	17	90	11	21
CCOC(=O)COc1nc(-c2ccc(Cl)cc2)cc(-c2ccco2)c1C#N	/	100	82*	0
CCCc1cc(=O)[nH]c(SCC(=O)N2CCN(S(=O)(=O)c3ccc4ccccc4c3)CC2)n1	23	-2.3*	13	12
COc1ccc(C(=O)Nc2ccc(NC(=O)c3cnccn3)cn2)cc1	13	72*	20	21
SMILES	GSH bead fluor	Pemphigus Ab inh	Avidin fluor	Arr AP2 block
CCN(CC)c1ccc(NC(=O)Cn2nnc(-c3cccc(OC)c3OC)n2)c(C)c1	266*	104	8	6
O=C(CSc1ccc(Cl)cc1)Nc1cccc(-c2nc3ccccc3[nH]2)c1	16	66*	6	-3
Cc1cccc(CN2CCC(CNC(=O)CSc3cc(=O)n(C)c4cc(Cl)ccc34)CC2)c1	/	105	7	10
O=C(Nc1ccc(F)cc1)c1cnccn1	/	102	/	/
COc1ccccc1CNC(=O)COC(=O)c1ccc(S(=O)(=O)N2CCCCC2)cc1	/	81*	/	0
O=C(NC1CCS(=O)(=O)C1)C1C2CC3CC(C2)CC1C3 (stereo not given)	59	98	55*	-6
Cc1ccc(CSCCNC(=O)CN(c2ccccc2)S(C)(=O)=O)cc1	16	101	9	0
O=C(CSc1nnc(SCc2ccccc2)s1)N/N=C/c1c(Cl)cccc1Cl	13	92	5	0
Cc1nn(-c2ccccc2)c(C)c1/C=N/NC(=O)CSc1nnc(SCc2ccc(Cl)cc2)s1	11	101	68*	0
O=C1CN(C(=O)c2ccccn2)c2ccccc2N1	229*	105	6	5
CCN1C(=O)/C(=C/C=C2/Sc3ccc4ccccc4c3N2CCO)SC1=S	10	107	10	4
